Results reported in paper PMC6896334 (Cell reports, 2019).
Residues, ends and D or L forms follow the SMILES beside them. *: point of attachment. Cbz = O=C(OCc1ccccc1)*

How the values were obtained:
[1] = biological target: T1, Id1 (Mus musculus, UniProt P20067); test: Circular dichroism; type: binding; settings: AGX51 0–50 μM; AGXA 0–110 μM in DMSO
T1 sequence (P20067 1-148 isoform P20067-2): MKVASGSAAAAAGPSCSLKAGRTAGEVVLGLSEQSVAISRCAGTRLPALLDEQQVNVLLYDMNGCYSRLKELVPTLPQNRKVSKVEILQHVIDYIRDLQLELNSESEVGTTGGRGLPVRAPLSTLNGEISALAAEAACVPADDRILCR

[2] = system: ID1, ID2, ID3, and ID4; test: Western blot for ID proteins in HCT116 cells; type: cell-based, human; settings: HCT116, 0–10 μM AGXA, 24 h
[3] = biological target: T2, NanoLuc luciferase ID1 fusion protein (Homo sapiens, UniProt P41134); test: NanoBRET target engagement assay in permeabilized 293T cells; type: binding
T2 sequence (P41134 1-155): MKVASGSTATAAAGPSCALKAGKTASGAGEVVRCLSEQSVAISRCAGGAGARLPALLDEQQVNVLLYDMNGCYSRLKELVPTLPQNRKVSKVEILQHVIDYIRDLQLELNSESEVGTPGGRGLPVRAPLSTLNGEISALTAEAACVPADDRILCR
In short: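 293T cells transfected with an N-terminal NanoLuc–ID1 fusion construct and plated 24 h later. Cells received 2 µM fluorescent tracer plus 0–60 µM competitor, then were permeabilised with digitonin (50 µg/mL). NanoBRET Nano-Glo substrate was added and the BRET ratio read, following the kit protocol for intracellular target engagement.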

[4] = biological target: T1, Id1; test: Western blot for Id1 in 4T1 cells; type: cell-based; settings: 4T1, 0–20 μM AGXA, 24 h
In short: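 4T1 cells were treated 24 h, collected by trypsinization, washed in PBS and lysed in sucrose/Tris pH 8.0/400 mM NaCl/MgCl2/0.5% NP40 buffer with protease inhibitors. Id1 immunoblots were quantified from 700 and 800 channel intensities, blank-subtracted and normalized to tubulin; IC50 reported from blots.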

[5] = system: choroidal neovascularization; test: Laser-induced choroidal neovascularization; type: in vivo, mouse; settings: intravitreal 1 μg dose, day 14
In short: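 Female C57BL/6 mice aged 4–6 weeks had laser rupture of Bruch's membrane at three sites per eye. Test compounds (1 or 5 µg) or DMSO were given intravitreally. At day 14, choroidal flat mounts were stained with FITC-Griffonia simplicifolia lectin, and CNV area was measured by fluorescence image analysis by an observer masked to group.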

[6] = system: HCT116 cells; test: HCT116 cell viability; type: cell-based, human; settings: cell-based assays (HCT116 and 4T1)
In short: (§1)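 MTT viability: cells seeded at 5000/well and left overnight, then exposed to the test compound for 24 h. MTT (5 mg/mL) was added for 4 h, medium removed and formazan dissolved in DMSO. Absorbance was read at 570 nm.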

[7] = Cell viability assays; type: cell-based; settings: data not shown
In short: as §1

[8] = biological target: T3, Id1-E47 interaction (Mus musculus, UniProt P20067); test: In vitro electrophoretic mobility shift assay; type: biochemical; settings: data not shown
T3 sequence (P20067 1-148 isoform P20067-2): T1 sequence (P20067 1-148 isoform P20067-2)
In short: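 Bacterially purified full-length E47 was mixed with a 32P-labelled E-box probe from the muscle creatine kinase enhancer, plus BSA, DTT, poly dI-dC, salmon sperm DNA and HeLa nuclear extract, with or without purified full-length Id1. Test compounds in DMSO (or DMSO alone) were added at rising concentrations for 30 min. Complexes were resolved on 5% native PAGE and autoradiographed.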

[9] = system: Id proteins; test: Degradation of Id proteins in cells; type: cell-based; settings: data not shown
[10] = biological target: T4, E47 (Homo sapiens, UniProt P15923); test: UV crosslinking of AGX51-XL2 to E47 and mass spectrometry; type: binding; settings: data not shown
T4 sequence (P15923 1-651 isoform P15923-2): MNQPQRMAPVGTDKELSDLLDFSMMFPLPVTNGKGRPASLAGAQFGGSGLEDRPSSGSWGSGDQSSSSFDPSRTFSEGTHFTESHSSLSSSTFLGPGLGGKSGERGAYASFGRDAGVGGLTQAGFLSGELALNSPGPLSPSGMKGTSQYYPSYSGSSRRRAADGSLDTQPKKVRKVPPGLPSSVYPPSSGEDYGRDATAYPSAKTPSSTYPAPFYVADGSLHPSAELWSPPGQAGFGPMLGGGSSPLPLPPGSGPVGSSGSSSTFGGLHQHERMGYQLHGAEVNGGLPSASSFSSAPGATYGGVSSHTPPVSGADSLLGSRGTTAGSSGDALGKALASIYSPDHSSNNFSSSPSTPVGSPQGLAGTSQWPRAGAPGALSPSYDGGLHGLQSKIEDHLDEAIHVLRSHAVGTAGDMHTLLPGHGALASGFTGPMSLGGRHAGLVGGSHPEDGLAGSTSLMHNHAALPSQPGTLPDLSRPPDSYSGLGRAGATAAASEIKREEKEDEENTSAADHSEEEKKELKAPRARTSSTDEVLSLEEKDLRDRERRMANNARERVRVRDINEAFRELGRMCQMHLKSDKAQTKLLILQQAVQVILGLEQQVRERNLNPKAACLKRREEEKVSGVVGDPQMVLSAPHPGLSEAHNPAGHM

[11] = biological target: T5, Id1 (59–104) (Mus musculus, UniProt P20067); test: UV crosslinking of AGX51-XL2 to purified Id1 and mass spectrometry; type: binding; settings: UV light 20 minutes
T5 sequence (P20067 59-104): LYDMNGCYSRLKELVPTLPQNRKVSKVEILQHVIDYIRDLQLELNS
In short: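 Purified Id1 (aa 59–104, 1 µg) was mixed in the dark with 19.7 ng of a benzophenone photoreactive test-compound analog in DMSO and UV-irradiated for 20 min, with a no-UV control. Samples were run in the dark on a 15% denaturing gel and silver stained. Bands were excised for mass spectrometry.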

[12] = biological target: T6, FLAG-ID1 (Homo sapiens, UniProt P41134); test: Ubiquitylation assay in HCT116 and U87 glioma cells; type: cell-based; settings: 60 μM AGX51 2 h, then 20 μM MG132 for 6 h
T6 sequence (P41134 1-155): T2 sequence (P41134 1-155)
In short: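 HCT116 cells co-transfected with FLAG-tagged ID1 and HA-ubiquitin. After 36 h they were exposed to 60 µM test compound for 2 h, then 20 µM MG132 for a further 6 h. Cells were washed in ice-cold PBS, lysed in TBS (50 mM Tris pH 8.0, 150 mM NaCl) containing 2% SDS, and boiled for 10 min.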

Q: Which results are given for “6-chloro-2-methyl-N-(4-propoxyphenyl)quinolin-4-amine hydrochloride [AGXA]”?
A: effect on Id1 secondary structure (CD spectra) [1]: greater activity than AGX51; ID1 protein levels relative to AGX51 [2]: reduced Id protein levels at lower concentrations than AGX51; competition with the AGX51 tracer (BRET ratio) ([3]; 2 μM AGX51 tracer, 0–60 μM competitor, 50 μg/mL digitonin): more efficiently; Id1 protein levels relative to AGX51 [4]: reduced Id protein levels at lower concentrations than AGX51; area of CNV, AGXA compared with AGX51 [5]: worked better than AGX51; reduction in IC50 values relative to AGX51 [6]: ~4 fold

Q: Which “IC50 in cell viability assays, relative to AGX51” value [7] does the source give for `CC(C)c1ccc(NNC(=O)c2cc3ccccc3s2)cc1` [AGX8, N’-(4-isopropylphenyl)benzo[b]thiophene-2-carbohydrazide] here?
A: higher IC50

Q: And the “concentrations required to perturb Id1 in the EMSA assay, relative to AGX51” value [8]?
A: higher concentrations

Q: And the “concentrations required to degrade Id proteins in cells, relative to AGX51” value [9]?
A: higher concentrations

Q: For `COc1ccccc1C(CCN(Cc1ccccc1)C(=O)CCOCCOCCNC(=O)CCC1=[N+]2C(=Cc3ccc(-c4ccc[nH]4)n3[B-]2(F)F)C=C1)c1ccc2c(c1)OCO2` (stereo not shown) [AGX51 tracer, 3-(17-(benzo[d][1,3]dioxol-5-yl)-14-benzyl-17-(2-methoxyphenyl)-3,13-dioxo-7,10-dioxa-4,14-diazaheptadecyl)-5,5-difluoro-7-(1H-pyrrol-2-yl)-5H-5λ4-dipyrrolo[1,2-c:2’,1’-f][1,3,2]diazaborinin-4-ium], which BRET ratio ([3]; tracer 0–4 μM, digitonin-permeabilized 293T cells) is on record?
A: dose-dependent increase in the BRET ratio

Q: Which results are given for `O=C(NCCC(c1ccccc1)c1ccccc1)c1ccc(C(=O)c2ccccc2)cc1` [AGX51-XL2, 4-benzoyl-N-(3,3-diphenylpropyl)bezamide]?
A: covalent binding to E47 [10]: nor was there evidence of AGX51-XL2 binding to E47; covalent binding to Id1 after UV exposure [11]: covalently binding to Id1 at six residues (V73, P74, T75, P77, Q78, and R80)

Q: For `CC(C)C[C@@H](C=O)NC(=O)[C@H](CC(C)C)NC(=O)[C@H](CC(C)C)NC(=O)OCc1ccccc1` [MG132] (Cbz-Leu-Leu-Leu-aldehyde), which ID1 ubiquitylation [12] is on record?
A: ID1 ubiquitylation was observed
